Here are results for nine molecules from ChEMBL document CHEMBL1146019, “Structure-based design of novel HIV-1 protease inhibitors to combat drug resistance” (J Med Chem, 2006).

Experiment [1] relates to Human immunodeficiency virus 1. Description: Antiviral activity against HIV1 LAI isolate in human MT2 cells. It counts as functional, organism-based. The following applies: Human immunodeficiency virus 1, MT2. The method, boiled down: (§1)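 MT-2 cells (2 × 10⁴/mL) were infected with 100 TCID₅₀ of virus and incubated with various drug concentrations at 37 °C for 7 days. MTT was then added for 2 h at 37 °C, formazan was dissolved in acidified 2-propanol with 4% Triton X-100, and optical density was read. Assays were run in duplicate or triplicate.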

Experiment [2] deals with Human immunodeficiency virus 1. Nature of the experiment: Antiviral activity against HIV1 LAI isolate in human PHA-PBMC cells. Type of experiment: functional, organism-based. The following applies: Human immunodeficiency virus 1, PBMC. The method, boiled down:
(§2)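 PHA-activated PBMC (1 × 10⁶/mL) were exposed to 50 TCID₅₀ of each isolate and cultured with or without drug in 10-fold serial dilutions. On day 7, supernatant p24 Gag was measured by chemiluminescent enzyme immunoassay. IC₅₀ was the concentration suppressing p24 production by 50% relative to drug-free control cultures. Assays were run in triplicate.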

In experiment [3] the test system is Human immunodeficiency virus 1. Description: Antiviral activity against HIV1 BA-L isolate in human PHA-PBMC cells. Type of experiment: functional, organism-based. As to conditions: Human immunodeficiency virus 1, PBMC. The method, boiled down: as §2
The subject of experiment [4] is Human immunodeficiency virus 2. Description: Antiviral activity against HIV2 EHO isolate in human MT2 cells. It counts as functional, organism-based. As to conditions: Human immunodeficiency virus 2, MT2. The essentials:
as §1

Experiment [5] relates to Human immunodeficiency virus 1. Description: Antiviral activity against multi drug-resistant HIV1 ET variant in human PHA-PBMC cells. It counts as functional, organism-based. As to conditions: Human immunodeficiency virus 1, PBMC. The method, boiled down:
(§3)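 PHA-activated peripheral blood mononuclear cells (1 × 10⁶/mL) infected with 50 TCID₅₀ of each isolate and cultured with or without drug in 10-fold serial dilutions. On day 7, p24 Gag protein in the supernatant was measured by automated chemiluminescent enzyme immunoassay. IC₅₀ was the concentration suppressing p24 production by 50% relative to drug-free control cultures. Assays were run in triplicate.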

Experiment [6] relates to Human immunodeficiency virus 1. Description: Antiviral activity against multi drug-resistant HIV1 B variant in human PHA-PBMC cells. Type of experiment: functional, organism-based. As to conditions: Human immunodeficiency virus 1, PBMC. The essentials:
as §3

The test system of experiment [7] is Human immunodeficiency virus 1. Description: Antiviral activity against multi drug-resistant HIV1 C variant in human PHA-PBMC cells. It counts as functional, organism-based. As to conditions: Human immunodeficiency virus 1, PBMC. The essentials:
as §3

The test system of experiment [8] is Human immunodeficiency virus 1. Description: Antiviral activity against multi drug-resistant HIV1 G variant in human PHA-PBMC cells. It counts as functional, organism-based. As to conditions: Human immunodeficiency virus 1, PBMC. The essentials: as §3
In experiment [9] the test system is Human immunodeficiency virus 1. Description: Antiviral activity against multi drug-resistant HIV1 TM variant in human PHA-PBMC cells. It counts as functional, organism-based. As to conditions: Human immunodeficiency virus 1, PBMC. The essentials:
as §3

The subject of experiment [10] is Human immunodeficiency virus 1. Nature of the experiment: Antiviral activity against multi drug-resistant HIV1 EV variant in human PHA-PBMC cells. It counts as functional, organism-based. As to conditions: Human immunodeficiency virus 1, PBMC. The essentials:
as §3

Experiment [11] deals with Human immunodeficiency virus 1. Nature of the experiment: Antiviral activity against multi drug-resistant HIV1 ES variant in human PHA-PBMC cells. It counts as functional, organism-based. The following applies: Human immunodeficiency virus 1, PBMC. The essentials:
as §3

The test system of experiment [12] is Human immunodeficiency virus 1. Description: Antiviral activity against multi drug-resistant HIV1 K variant in human PHA-PBMC cells. As to conditions: Human immunodeficiency virus 1, PBMC. It counts as functional, organism-based. The method, boiled down:
as §3

In experiment [13] the target is Human immunodeficiency virus type 1 protease (Human immunodeficiency virus 1, UniProt Q72874). Description: Inhibition of HIV1 protease.
The subject of experiment [14] is MT2. Description: Cytotoxicity against human MT2 cells. It counts as functional.
In experiment [15] the test system is PBMC. Description: Cytotoxicity against human PHA-PBMC cells. Type of experiment: functional.

pIC50, pKi: −log10 of the molar value. Where only a bound is given, the exact number is not on record here.

What is called pIC50 is the negative decadic logarithm of the IC50, by convention in mol/L. For `CC(C)c1nc(CN(C)C(=O)N[C@H](C(=O)N[C@@H](Cc2ccccc2)C[C@H](O)[C@H](Cc2ccccc2)NC(=O)OCc2cncs2)C(C)C)cs1` [RITONAVIR], the pIC50 in [1] is 7.47; in experiment [2], 7.37; in experiment [3], 7.44; in experiment [4], 6.54; in [5], 7.82; in experiment [6], under 6.00. In addition, the pIC50 is under 6.00 in [7]; under 6.00 in [8]; under 6.00 in [9]; under 6.00 in experiment [10]; under 6.00 in experiment [11]; 7.24 in experiment [12].

By pKi is commonly meant the negative decadic logarithm of the Ki, by convention in mol/L. Lower therefore signals a high Ki. In experiment [1], `CC(C)CN(CC(O)C(Cc1ccccc1)NC(=O)O[C@@H]1C[C@@H]2CCO[C@@H]2C1)S(=O)(=O)c1ccc(N)cc1` (some centres not stated) gave a pIC50 of 8.10. Further, the negative logarithm of the Ki (pKi) in [13] was 9.85.

Broadly, the CC50 is the concentration giving 50% cytotoxicity. For `CC(C)CN(CC(O)C(Cc1ccccc1)NC(=O)O[C@@H]1C[C@@H]2CCO[C@@H]2C1)S(=O)(=O)c1ccc(CO)cc1` (some centres not stated), the pIC50 is 8.74 in experiment [1]; 8.74 in experiment [2]; 8.70 in [3]; 7.68 in experiment [4]; 8.52 in experiment [5]; 7.82 in experiment [6]. The negative logarithm of the IC50 (pIC50) in experiment [7] was 8.30; in experiment [8], 7.70; in experiment [9], 8.40; in experiment [10], 7.28; in experiment [11], 7.51; in experiment [12], 8.52. Also, the CC50 in experiment [14] and in experiment [15] was over 100000 nM each time.

As to `CC(C)(C)NC(=O)[C@@H]1C[C@@H]2CCCC[C@@H]2CN1C[C@@H](O)[C@H](Cc1ccccc1)NC(=O)[C@H](CC(N)=O)NC(=O)c1ccc2ccccc2n1`, the pIC50 in experiment [1] was 7.62; in [2] it was 7.85; in experiment [3] it was 7.74; in [4] it was 8.72; in experiment [5], 7.77; in experiment [7], 7.00. The pIC50 was 7.23 in [8]; 6.60 in experiment [9]; under 6.00 in experiment [10]; under 6.00 in experiment [11]; 7.70 in experiment [12].

`CC(C)CN(C[C@@H](O)[C@H](Cc1ccccc1)NC(=O)O[C@H]1CCOC1)S(=O)(=O)c1ccc(N)cc1`: the pIC50 was 7.62 in experiment [1]; 7.47 in experiment [2]; 7.54 in [3]; 6.36 in experiment [4]; 7.64 in experiment [5]; 6.54 in experiment [6]. The pIC50 in [7] was 6.52; in experiment [8], 6.51; in experiment [9], 6.66; in [10] it was under 6.00; in [11] it was under 6.00; in experiment [12] it was 7.17.

As for `Cc1c(O)cccc1C(=O)N[C@@H](CSc1ccccc1)[C@H](O)CN1C[C@H]2CCCC[C@H]2C[C@H]1C(=O)NC(C)(C)C`, the pIC50 in [1] is 8.00; in [2], 7.85; in experiment [3], 8.15; in experiment [4], 7.70; in [5] it was 7.49; in experiment [6] it was under 6.00. In addition, the negative logarithm of the IC50 (pIC50) in experiment [7] is 6.51; in experiment [8] it was 6.77; in experiment [9] it was under 6.00; in [10], under 6.00; in experiment [11], under 6.00; in experiment [12], under 6.00.

Turning to `CC(C)(C)NC(=O)[C@@H]1CN(Cc2cccnc2)CCN1C[C@@H](O)C[C@@H](Cc1ccccc1)C(=O)N[C@H]1c2ccccc2C[C@H]1O`, the pIC50 in [1] is 7.59; in [2] it was 7.49; in [3], 7.62; in experiment [4], 7.89; in experiment [5], 7.52; in [6], under 6.00. For the same molecule, the pIC50 in experiment [7] was 6.30; in experiment [8], 6.30; in experiment [9], under 6.00; in [10], under 6.00; in [11], under 6.00; in [12], 6.59.

Regarding `CC(C)CN(CC(O)C(Cc1ccccc1)NC(=O)O[C@H]1C[C@H]2CCC[C@H]2C1)S(=O)(=O)c1ccc(CO)cc1` (some centres not stated), the pIC50 in [1] is under 6.00. Further, the pKi in experiment [13] is 8.28.

On to `CC(C)CN(C[C@@H](O)[C@H](Cc1ccccc1)NC(=O)O[C@H]1CO[C@H]2OCC[C@H]21)S(=O)(=O)c1ccc(N)cc1`, for which the pIC50 in experiment [6] is 7.99; in experiment [7], 8.46; in [8] it was 8.43; in experiment [9] it was 8.46; in experiment [12], 8.52.
